According to ChEMBL document CHEMBL4118073, “Evaluation of the antidepressant therapeutic potential of isocyanine and pseudoisocyanine analogues of the organic cation decynium-22” (Eur J Med Chem, 2017):

Legend:
[1] = target: T1, Alpha-1 adrenergic receptor (Mus musculus, UniProt P97714+P97717+P97718); assay: Displacement of [3H]prazosin from alpha1 adrenoceptor in C57BL/6 mouse hippocampal homogenates after 40 mins by liquid scintillation counting method
T1 sequence (P97714 whole entry): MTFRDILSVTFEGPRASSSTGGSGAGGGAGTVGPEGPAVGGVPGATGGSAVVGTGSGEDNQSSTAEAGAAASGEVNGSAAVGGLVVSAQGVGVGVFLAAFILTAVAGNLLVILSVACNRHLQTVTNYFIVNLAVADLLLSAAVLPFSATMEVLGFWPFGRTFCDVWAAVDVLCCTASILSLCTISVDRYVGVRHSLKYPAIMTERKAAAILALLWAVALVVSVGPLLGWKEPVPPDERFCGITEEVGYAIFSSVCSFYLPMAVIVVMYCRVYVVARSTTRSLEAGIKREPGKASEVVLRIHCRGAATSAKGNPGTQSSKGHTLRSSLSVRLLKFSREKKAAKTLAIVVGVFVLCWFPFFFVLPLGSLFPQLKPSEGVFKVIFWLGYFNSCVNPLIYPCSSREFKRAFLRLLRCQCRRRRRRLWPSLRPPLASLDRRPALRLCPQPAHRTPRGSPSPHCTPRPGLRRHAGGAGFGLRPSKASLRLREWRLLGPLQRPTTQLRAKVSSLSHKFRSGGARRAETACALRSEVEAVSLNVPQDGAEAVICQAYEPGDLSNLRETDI
T1 sequence (P97717 whole entry): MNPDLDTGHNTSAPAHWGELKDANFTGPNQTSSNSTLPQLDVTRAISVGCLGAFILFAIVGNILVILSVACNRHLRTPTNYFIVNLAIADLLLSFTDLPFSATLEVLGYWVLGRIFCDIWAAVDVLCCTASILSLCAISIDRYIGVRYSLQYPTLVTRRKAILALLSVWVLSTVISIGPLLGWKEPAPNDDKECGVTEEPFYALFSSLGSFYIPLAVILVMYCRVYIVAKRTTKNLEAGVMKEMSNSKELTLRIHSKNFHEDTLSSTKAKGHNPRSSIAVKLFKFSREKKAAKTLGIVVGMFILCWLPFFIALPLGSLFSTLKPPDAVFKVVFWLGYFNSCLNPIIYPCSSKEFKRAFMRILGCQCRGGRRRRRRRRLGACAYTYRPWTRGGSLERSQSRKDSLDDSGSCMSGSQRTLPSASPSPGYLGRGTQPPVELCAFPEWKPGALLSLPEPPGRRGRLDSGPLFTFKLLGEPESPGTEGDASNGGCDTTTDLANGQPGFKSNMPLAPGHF
T1 sequence (P97718 whole entry): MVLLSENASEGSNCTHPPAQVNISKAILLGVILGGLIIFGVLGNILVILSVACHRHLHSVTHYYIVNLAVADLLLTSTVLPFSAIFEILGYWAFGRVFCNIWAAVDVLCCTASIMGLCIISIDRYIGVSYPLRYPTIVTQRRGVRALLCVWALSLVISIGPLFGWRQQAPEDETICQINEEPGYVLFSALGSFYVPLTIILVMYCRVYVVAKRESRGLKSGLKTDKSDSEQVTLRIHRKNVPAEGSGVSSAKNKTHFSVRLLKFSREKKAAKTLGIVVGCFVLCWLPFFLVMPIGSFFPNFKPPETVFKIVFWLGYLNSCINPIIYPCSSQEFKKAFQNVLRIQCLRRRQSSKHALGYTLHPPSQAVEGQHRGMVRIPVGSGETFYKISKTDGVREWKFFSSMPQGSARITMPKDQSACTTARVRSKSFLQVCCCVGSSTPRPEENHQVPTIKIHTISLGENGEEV
Procedure, shortened: (§1)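 Mouse hippocampal homogenate incubated with 1.5 nM [³H]prazosin and competing ligand across a concentration series. Bound radioligand was expressed as displacement relative to control. IC₅₀ was obtained from non-linear regression fitting of concentration-effect curves, and curve fits were compared with tamsulosin.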

Mus musculus [2] = assay: Anti-depressant-like activity in mouse assessed as time spent immobile at 0.1 mg/kg, ip administered 60 mins prior to testing measured for 6 mins by tail suspension test (reference value: 186.9 +/- 13.2 secs); format: functional
Mus musculus [3] = assay: Anti-depressant-like activity in mouse assessed as time spent immobile at 1 mg/kg, ip administered 60 mins prior to testing measured for 6 mins by tail suspension test (reference value: 186.9 +/- 13.2 secs); format: functional
Mus musculus [4] = assay: Anti-depressant-like activity in mouse assessed as time spent immobile at 3.2 mg/kg, ip administered 60 mins prior to testing measured for 6 mins by tail suspension test (reference value: 186.9 +/- 13.2 secs); format: functional
Mus musculus [5] = assay: Toxicity in mouse assessed as suppression of locomotion at 1 mg/kg, ip measured for 5 mins; format: organism-based; conditions: in vivo
Mus musculus [6] = assay: Toxicity in mouse assessed as suppression of locomotion at 10 mg/kg, ip measured for 5 mins; format: organism-based; conditions: in vivo
Mus musculus [7] = assay: Toxicity in mouse assessed as suppression of locomotion at 0.1 mg/kg, ip measured for 5 mins; format: organism-based; conditions: in vivo
alpha1 adrenoceptor [8] = target: T2, alpha1 adrenoceptor (Mus musculus, UniProt P97714+P97717+P97718); assay: Displacement of [3H]prazosin from alpha1 adrenoceptor in C57BL/6 mouse hippocampal homogenates assessed as remaining receptor bound [3H]prazosin levels at 0.001 uM after 40 mins by liquid scintillation counting method relative to control; conditions: probe [3H]prazosin, read-out: Activity; procedure, shortened: as §1
T2 sequence (P97714 whole entry): T1 sequence (P97714 whole entry)
T2 sequence (P97717 whole entry): T1 sequence (P97717 whole entry)
T2 sequence (P97718 whole entry): T1 sequence (P97718 whole entry)

alpha1 adrenoceptor [9] = target: T2, alpha1 adrenoceptor; assay: Displacement of [3H]prazosin from alpha1 adrenoceptor in C57BL/6 mouse hippocampal homogenates assessed as remaining receptor bound [3H]prazosin levels at 0.01 uM after 40 mins by liquid scintillation counting method relative to control; conditions: probe [3H]prazosin, read-out: Activity; procedure, shortened: as §1
alpha1 adrenoceptor [10] = target: T2, alpha1 adrenoceptor; assay: Displacement of [3H]prazosin from alpha1 adrenoceptor in C57BL/6 mouse hippocampal homogenates assessed as remaining receptor bound [3H]prazosin levels at 0.1 uM after 40 mins by liquid scintillation counting method relative to control; conditions: probe [3H]prazosin, read-out: Activity; procedure, shortened: as §1
alpha1 adrenoceptor [11] = target: T2, alpha1 adrenoceptor; assay: Displacement of [3H]prazosin from alpha1 adrenoceptor in C57BL/6 mouse hippocampal homogenates assessed as remaining receptor bound [3H]prazosin levels at 1 uM after 40 mins by liquid scintillation counting method relative to control; conditions: probe [3H]prazosin, read-out: Activity; procedure, shortened: as §1
alpha1 adrenoceptor [12] = target: T2, alpha1 adrenoceptor; assay: Displacement of [3H]prazosin from alpha1 adrenoceptor in C57BL/6 mouse hippocampal homogenates assessed as remaining receptor bound [3H]prazosin levels at 10 uM after 40 mins by liquid scintillation counting method relative to control; conditions: probe [3H]prazosin, read-out: Activity; procedure, shortened: as §1
alpha1 adrenoceptor [13] = target: T2, alpha1 adrenoceptor; assay: Displacement of [3H]prazosin from alpha1 adrenoceptor in C57BL/6 mouse hippocampal homogenates assessed as remaining receptor bound [3H]prazosin levels at 100 uM after 40 mins by liquid scintillation counting method relative to control; conditions: probe [3H]prazosin, read-out: Activity; procedure, shortened: as §1
Mus musculus [14] = assay: Toxicity in mouse assessed as mortality at 10 mg/kg, ip measured for 5 mins; format: organism-based; conditions: in vivo
Procedure, shortened: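 Mice were given an intraperitoneal injection of the compound, with D-22 dosed over 0.01–10.0 mg/kg and analogues at equivalent doses. Each mouse was placed at once in an infrared beam-break activity chamber. Beam breaks were counted per 5 min period over a four-hour session, and deaths at the 10 mg/kg dose were recorded in the locomotor dose groups.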

alpha1 adrenoceptor [15] = target: T2, alpha1 adrenoceptor; assay: Displacement of [3H]prazosin from alpha1 adrenoceptor in C57BL/6 mouse hippocampal homogenates assessed as remaining receptor bound [3H]prazosin levels at 0.0001 uM after 40 mins by liquid scintillation counting method relative to control; conditions: probe [3H]prazosin, read-out: Activity; procedure, shortened: as §1
alpha1 adrenoceptor [16] = target: T2, alpha1 adrenoceptor; assay: Displacement of [3H]prazosin from alpha1 adrenoceptor in C57BL/6 mouse hippocampal homogenates assessed as remaining receptor bound [3H]prazosin levels at 0.003 uM after 40 mins by liquid scintillation counting method relative to control; conditions: probe [3H]prazosin, read-out: Activity; procedure, shortened: as §1
alpha1 adrenoceptor [17] = target: T2, alpha1 adrenoceptor; assay: Displacement of [3H]prazosin from alpha1 adrenoceptor in C57BL/6 mouse hippocampal homogenates assessed as remaining receptor bound [3H]prazosin levels at 0.3 uM after 40 mins by liquid scintillation counting method relative to control; conditions: probe [3H]prazosin, read-out: Activity; procedure, shortened: as §1
alpha1 adrenoceptor [18] = target: T2, alpha1 adrenoceptor; assay: Displacement of [3H]prazosin from alpha1 adrenoceptor in C57BL/6 mouse hippocampal homogenates assessed as remaining receptor bound [3H]prazosin levels at 30 uM after 40 mins by liquid scintillation counting method relative to control; conditions: probe [3H]prazosin, read-out: Activity; procedure, shortened: as §1

## CCN1/C(=C/c2ccc3cc(Cl)ccc3[n+]2CC)C=Cc2ccccc21.[I-]
[1]
  IC50: 577 nM
Mus musculus [2]
  Time: 189.2 s
Mus musculus [3]
  Time: 189.3 s
Mus musculus [4]
  Time: 140.4 s
Mus musculus [5]
  Activity: Non-Toxic
Mus musculus [6]
  Activity: Toxic
Mus musculus [7]
  Activity: Non-Toxic

## CCN1/C(=C/c2ccc3cc(Br)ccc3[n+]2CC)C=Cc2ccccc21.[I-]
alpha1 adrenoceptor [8]
  activity at 40 min, 0.001 µM: 100%
alpha1 adrenoceptor [9]
  activity at 40 min, 0.01 µM: 102%
alpha1 adrenoceptor [10]
  activity at 40 min, 0.1 µM: 67.7%
alpha1 adrenoceptor [11]
  activity at 40 min, 1 µM: 43.3%
alpha1 adrenoceptor [12]
  activity at 40 min, 10 µM: 1.3%
alpha1 adrenoceptor [13]
  activity at 40 min, 100 µM: 0%
Mus musculus [2]
  Time: 171.3 s
Mus musculus [3]
  Time: 190 s
Mus musculus [4]
  Time: 179 s
Mus musculus [5]
  Activity: Non-Toxic
Mus musculus [6]
  Activity: Toxic
Mus musculus [7]
  Activity: Non-Toxic
Mus musculus [14]
  Activity: Toxic

## CC(C)[n+]1ccc(/C=C2/C=Cc3ccccc3N2C)c2ccccc21.O=C([O-])C(F)(F)F
[1]
  IC50: 1066 nM
alpha1 adrenoceptor [15]
  activity at 40 min, 0.0001 µM: 100%
alpha1 adrenoceptor [8]
  activity at 40 min, 0.001 µM: 100%
alpha1 adrenoceptor [9]
  activity at 40 min, 0.01 µM: 97.3%
alpha1 adrenoceptor [10]
  activity at 40 min, 0.1 µM: 89.7%
alpha1 adrenoceptor [11]
  activity at 40 min, 1 µM: 52.3%
alpha1 adrenoceptor [12]
  activity at 40 min, 10 µM: 6.7%
alpha1 adrenoceptor [13]
  activity at 40 min, 100 µM: 3.3%
Mus musculus [2]
  Time: 198.3 s
Mus musculus [3]
  Time: 152.8 s
Mus musculus [4]
  Time: 170.3 s
Mus musculus [5]
  Activity: Non-Toxic
Mus musculus [6]
  Activity: Toxic
Mus musculus [7]
  Activity: Non-Toxic

## Cc1ccnc2ccccc12
alpha1 adrenoceptor [8]
  activity at 40 min, 0.001 µM: 100%
alpha1 adrenoceptor [9]
  activity at 40 min, 0.01 µM: 26.3%
alpha1 adrenoceptor [10]
  activity at 40 min, 0.1 µM: 2.7%
alpha1 adrenoceptor [11]
  activity at 40 min, 1 µM: 8.3%
alpha1 adrenoceptor [12]
  activity at 40 min, 10 µM: 3%
alpha1 adrenoceptor [13]
  activity at 40 min, 100 µM: 0%

## CCN1/C(=C/c2ccc3cc(OC)ccc3[n+]2CC)C=Cc2ccccc21.[I-]
alpha1 adrenoceptor [8]
  activity at 40 min, 0.001 µM: 100%
alpha1 adrenoceptor [9]
  activity at 40 min, 0.01 µM: 97%
alpha1 adrenoceptor [10]
  activity at 40 min, 0.1 µM: 81%
alpha1 adrenoceptor [11]
  activity at 40 min, 1 µM: 23%
alpha1 adrenoceptor [12]
  activity at 40 min, 10 µM: 1.7%
alpha1 adrenoceptor [13]
  activity at 40 min, 100 µM: 1.3%
Mus musculus [2]
  Time: 167.2 s
Mus musculus [3]
  Time: 135.7 s
Mus musculus [4]
  Time: 203.1 s
Mus musculus [5]
  Activity: Non-Toxic
Mus musculus [6]
  Activity: Toxic
Mus musculus [7]
  Activity: Non-Toxic
Mus musculus [14]
  Activity: Toxic

## CN1/C(=C\c2cc[n+](C)c3ccccc23)C=Cc2ccccc21.O=C([O-])C(F)(F)F
Mus musculus [2]
  Time: 200.8 s
Mus musculus [3]
  Time: 165.3 s
Mus musculus [4]
  Time: 150 s
Mus musculus [5]
  Activity: Non-Toxic
Mus musculus [6]
  Activity: Toxic
Mus musculus [7]
  Activity: Non-Toxic
Mus musculus [14]
  Activity: Toxic

## CCN1/C(=C/c2ccc3ccccc3[n+]2CC)C=Cc2ccccc21.[I-]
[1]
  IC50: 60 nM
alpha1 adrenoceptor [15]
  activity at 40 min, 0.0001 µM: 100%
alpha1 adrenoceptor [8]
  activity at 40 min, 0.001 µM: 92.8%
alpha1 adrenoceptor [16]
  activity at 40 min, 0.003 µM: 84%
alpha1 adrenoceptor [9]
  activity at 40 min, 0.01 µM: 81.2%
alpha1 adrenoceptor [10]
  activity at 40 min, 0.1 µM: 44.6%
alpha1 adrenoceptor [17]
  activity at 40 min, 0.3 µM: 8%
alpha1 adrenoceptor [11]
  activity at 40 min, 1 µM: 16.6%
alpha1 adrenoceptor [12]
  activity at 40 min, 10 µM: 12.6%
alpha1 adrenoceptor [18]
  activity at 40 min, 30 µM: -5%
alpha1 adrenoceptor [13]
  activity at 40 min, 100 µM: 13.3%
Mus musculus [3]
  Time: 185.8 s
Mus musculus [4]
  Time: 149.3 s
Mus musculus [5]
  Activity: Toxic
Mus musculus [7]
  Activity: Non-Toxic

## CCN1/C(=C/c2ccc3cc(F)ccc3[n+]2CC)C=Cc2ccccc21.[I-]
[1]
  IC50: 348 nM
Mus musculus [2]
  Time: 185.5 s
Mus musculus [3]
  Time: 198.1 s
Mus musculus [4]
  Time: 113.5 s
Mus musculus [5]
  Activity: Non-Toxic
Mus musculus [6]
  Activity: Toxic
Mus musculus [7]
  Activity: Non-Toxic

## CCOc1ccccc1OCCN[C@H](C)Cc1ccc(OC)c(S(N)(=O)=O)c1 [TAMSULOSIN]
[1]
  IC50: 1.8 nM
